16 compounds from ChEMBL document CHEMBL1275302, “Synthesis and in vitro antiproliferative activity of 5-alkyl-12(H)-quino[3,4-b] [1,4]benzothiazinium salts” (Eur J Med Chem, 2010) can be followed below.

Common to all, as to type: functional, cell-based
The subject of assay [1] is HCT-116. Kind of assay: Antiproliferative activity against human HCT116 cells after 24 hrs by MTS assay. The following applies: HCT-116, 24 h. In short, it runs like this: (§1)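 Cells kept at 37 °C, 5% CO2; seeded 1 × 10⁴ cells/well in D-MEM with 12% FCS, streptomycin and penicillin. After 24 h (about 80% confluent), aqueous stocks (DMSO added if needed) diluted in medium and added at various concentrations, 12 or 24 h incubation. Cells washed in PBS, resuspended in Phenol Red-free DMEM with MTS; formazan absorbance read. Survival as % of control; mean ± SD of three experiments; IC50 determined.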
A general note: Tetrazolium assays rely on reduction of a dye to a coloured formazan, in cell work by metabolically active cells.

The subject of assay [2] is Lewis lung carcinoma cell line. As to the kind of experiment: Antiproliferative activity against mouse LLC cells after 24 hrs by MTS assay. The method in brief: as §1
For assay [3], the system named is HCT-116. Kind of assay: Antiproliferative activity against human HCT116 cells at 0.1 to 100 ug/ml after 24 hrs by MTS assay. In short, it runs like this:
as §1

The subject of assay [4] is Lewis lung carcinoma cell line. Kind of assay: Antiproliferative activity against mouse LLC cells at 0.1 to 100 ug/ml after 24 hrs by MTS assay. The method in brief:
as §1

The structures appear in SMILES notation. Converted amounts (≈) assume the structure as drawn. The source made the active and inactive calls. The rule behind the calls is not given here.

Regarding `C[n+]1cc2c(c3ccccc31)Nc1ccccc1S2.[Cl-]`, the IC50 (usually the concentration at which inhibition is half-maximal) in the assay on HCT-116 [1] was 7.8 µg/mL; in assay [2] it was 2.3 µg/mL.

In the case of `C[n+]1cc2c(c3ccccc31)Nc1cccnc1S2.[Cl-]`, the IC50 with HCT-116 [1] amounted to 17.2 µg/mL; in assay [2], 13.2 µg/mL.

As to `C[n+]1cc2c(c3ccccc31)Nc1c(O)cccc1S2`, the result (with HCT-116 [3]; in assay [4]) was inactive.

Consider `C[n+]1cc2c(c3ccccc31)Nc1ccc(Cl)cc1S2.[Cl-]`, for which the values for the IC50 (in the assay with HCT-116 [1]; in assay [2]) were 7.4 µg/mL and 5.4 µg/mL, respectively.

With `Cc1ccc2c(c1)Sc1c[n+](C)c3ccccc3c1N2.[Cl-]`, the IC50 was found to be 4.4 µg/mL in the assay on HCT-116 [1] and 8.8 µg/mL in assay [2].

`C[n+]1cc2c(c3ccccc31)Nc1ccc(F)cc1S2.[Cl-]`: the figures for the IC50 (with HCT-116 [1]; in assay [2]) were 6.7 µg/mL and 6.4 µg/mL, respectively.

As to `C[n+]1cc2c(c3ccccc31)Nc1ccc(N)cc1S2.[Cl-]`, the IC50 with HCT-116 [1] turned out to be 5.1 µg/mL; in assay [2], 8.9 µg/mL.

For `C[n+]1cc2c(c3ccccc31)Nc1ccc(O)cc1S2.[Cl-]`, the IC50 was determined as 6.7 µg/mL in the assay with HCT-116 [1] and 7.2 µg/mL in assay [2].

In the case of `Cc1cccc2c1Nc1c(c[n+](C)c3ccccc13)S2`, the result (in the assay on HCT-116 [3]; in assay [4]) was inactive.

Turning to `C[n+]1cc2c(c3ccccc31)Nc1ccc(Br)cc1S2.[Cl-]`, the IC50 in the assay on HCT-116 [1] is 6.9 µg/mL; in assay [2] it was 6.5 µg/mL.

Regarding `CCCCCCCCCC[n+]1cc2c(c3ccccc31)Nc1ccccc1S2.[Br-]`, the IC50 came to 19.6 µg/mL with HCT-116 [1] and 17.1 µg/mL in assay [2].

With `COc1cccc2c1C(=O)c1c(O)c3c(c(O)c1C2=O)C[C@@](O)(C(=O)CO)C[C@@H]3O[C@H]1C[C@H](N)[C@H](O)[C@H](C)O1` [DOXORUBICIN], the concentration for half-maximal inhibition (IC50) in the assay on HCT-116 [1] is 3.3 µg/mL (≈ 6.07 µM); in assay [2], 3.7 µg/mL (≈ 6.81 µM).

On to `C[n+]1cc2c(c3ccccc31)Nc1cc(O)ccc1S2.[Cl-]`, for which the half-inhibitory concentration (IC50) came to 7.6 µg/mL with HCT-116 [1] and 5.7 µg/mL in assay [2].

`C[n+]1cc2c(c3ccccc31)Nc1c(N)cccc1S2`: the outcome (with HCT-116 [3]; in assay [4]) was inactive.

Consider `C[n+]1cc2c(c3ccccc31)Nc1cc(N)ccc1S2.[Cl-]`, for which the IC50 in the assay with HCT-116 [1] came to 2.2 µg/mL; in assay [2] it was 4.7 µg/mL.

As to `CCCC[n+]1cc2c(c3ccccc31)Nc1ccccc1S2.[Br-]`, the figures for the IC50 (in the assay on HCT-116 [1]; in assay [2]) were 14.4 µg/mL and 14 µg/mL, respectively.
